These results are taken from article PMC3530835 (Journal of medicinal chemistry, 2012).

The target in data set [1] is T1, PfGluPho (PfG6PD) (Plasmodium falciparum, UniProt Q8IKU0).
T1 sequence (Q8IKU0 1-910): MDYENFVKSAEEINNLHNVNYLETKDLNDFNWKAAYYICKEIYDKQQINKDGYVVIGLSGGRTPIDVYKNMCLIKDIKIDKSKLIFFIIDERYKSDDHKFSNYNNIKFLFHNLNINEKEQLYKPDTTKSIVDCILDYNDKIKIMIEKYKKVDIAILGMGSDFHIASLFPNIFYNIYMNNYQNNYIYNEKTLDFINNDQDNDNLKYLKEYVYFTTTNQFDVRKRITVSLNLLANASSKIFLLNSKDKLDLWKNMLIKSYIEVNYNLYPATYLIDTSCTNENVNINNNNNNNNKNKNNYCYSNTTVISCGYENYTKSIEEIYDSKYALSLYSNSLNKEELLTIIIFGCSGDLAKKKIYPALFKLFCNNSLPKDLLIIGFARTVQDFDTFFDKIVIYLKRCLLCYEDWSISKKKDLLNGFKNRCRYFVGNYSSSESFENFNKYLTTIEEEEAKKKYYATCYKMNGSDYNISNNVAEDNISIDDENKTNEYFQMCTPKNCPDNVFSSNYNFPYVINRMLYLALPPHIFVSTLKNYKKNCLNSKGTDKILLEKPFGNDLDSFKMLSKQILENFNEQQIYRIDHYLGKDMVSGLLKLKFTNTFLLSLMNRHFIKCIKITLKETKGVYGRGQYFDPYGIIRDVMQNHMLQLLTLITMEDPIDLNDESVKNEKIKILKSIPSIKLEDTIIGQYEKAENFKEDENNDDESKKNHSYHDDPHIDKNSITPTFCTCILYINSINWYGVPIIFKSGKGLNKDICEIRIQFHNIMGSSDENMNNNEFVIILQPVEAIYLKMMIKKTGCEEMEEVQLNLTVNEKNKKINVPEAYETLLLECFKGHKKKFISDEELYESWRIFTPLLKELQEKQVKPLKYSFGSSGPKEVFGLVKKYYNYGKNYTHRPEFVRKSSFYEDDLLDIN
The experiment in a line: PfGluPho primary dose response assay, resazurin/diaphorase-coupled. The following applies: for Decrease in potency relative to 5a: vs. 5a, Table 2. In kind it is biochemical.

Data set [2] concerns the target T1, PfGluPho (PfG6PD). The experiment in a line: Orthogonal PfGluPho assay, direct detection of NADPH. In kind it is biochemical. Particulars: Potency PfG6PD NADPH Kinetic.
A short description of another data set: Chemical stability. In kind it is physicochemical. Particulars: 10 μM, 1% DMSO, 5 equivalents of GSH, PBS pH 7.4, 23 °C, duration of the study.
The next data set can be described thus: Aqueous solubility. In kind it is physicochemical.
The target in a further data set is hG6PD (Homo sapiens, UniProt P11413). The experiment in a line: hG6PD counter screen. In kind it is biochemical. The following applies: Figure 3. On the technique in general: A counterscreen serves to expose hits that act by an unwanted route or on another target.
Sequence of hG6PD (P11413 whole entry): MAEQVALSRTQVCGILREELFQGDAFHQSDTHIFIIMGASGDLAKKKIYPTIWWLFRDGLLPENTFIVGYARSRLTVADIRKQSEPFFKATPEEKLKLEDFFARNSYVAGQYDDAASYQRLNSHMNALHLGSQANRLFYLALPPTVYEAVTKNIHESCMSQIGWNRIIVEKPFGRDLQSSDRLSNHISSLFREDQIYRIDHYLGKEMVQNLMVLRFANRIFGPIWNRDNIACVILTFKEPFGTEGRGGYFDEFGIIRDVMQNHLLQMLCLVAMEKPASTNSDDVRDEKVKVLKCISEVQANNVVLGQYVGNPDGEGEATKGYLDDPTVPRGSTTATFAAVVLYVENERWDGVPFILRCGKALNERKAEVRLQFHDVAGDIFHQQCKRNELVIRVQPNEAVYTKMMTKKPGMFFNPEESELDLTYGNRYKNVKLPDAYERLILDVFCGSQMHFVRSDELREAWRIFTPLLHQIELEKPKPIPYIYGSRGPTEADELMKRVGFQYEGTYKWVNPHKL
A further data set concerns P. falciparum. As to the kind of experiment: P. falciparum in culture. In kind it is cell-based. Particulars: Plasmodium falciparum, read-out: IC50 against P. falciparum in culture. In a few lines:
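Chloroquine-sensitive 3D7 and chloroquine-resistant Dd2 blood-stage strains. Infected RBCs seeded at 0.25% parasitemia (>70% rings) and 1.25% hematocrit in hypoxanthine-free medium, with varying test compound concentrations and a chloroquine control. Incubated 72 hours. Growth was read as 3H-hypoxanthine incorporation, and IC50 was derived by non-linear regression.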

The target in another data set is PfGluPho (Plasmodium falciparum, UniProt Q8IKU0). The experiment in a line: Mechanism of inhibition. In kind it is biochemical. In short, it runs like this:
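Test compound, titrated in DMSO, and G6P or NADP+ varied together. Substrate solution final: 3.3 mM MgCl2, 1 mM TCEP, 0.05 M Tris, plus 5 μM NADP+ (G6P titration) or 25 μM G6P (NADP+ titration). Reaction started with PfGluPho (final 0.2 μg/mL) in 0.005% Tween 20. NADPH fluorescence (ex340/em460) monitored over 10 min; initial slopes taken.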

[3] abbreviates: Potency PfG6PD Primary Assay, Table 6, Ave. ± S.E.M.
[4] abbreviates: PfG6PD IC50, Table 3, necessity of styryl moiety.
Where [5] appears, read: Potency PfG6PD Primary Assay, Table 5, Ave. ± S.E.M.

In brackets after ≈: the same amount, converted by molar mass.

What is called IC50 is the point on the concentration scale where inhibition reaches its midpoint. As to `COc1ccc(/C=C2\Sc3ccc(C(=O)NCCN4CCCCCC4)cc3NC2=O)cc1` [Compound 38], the IC50 against PfGluPho (PfG6PD) [1] (setting [3]) and against PfGluPho (PfG6PD) [2] (Table 6) was above 80 µM in each case.

Turning to `CCN1CCCC1CNC(=O)c1ccc2c(c1)NC(=O)/C(=C/c1ccccc1OC)S2` (stereo not drawn) [Compound 5d], the “Decrease in potency relative to 5a” value at PfGluPho (PfG6PD) [1] is given as 5 fold. Take `CCN1CCCC1CNC(=O)c1ccc2c(c1)NC(=O)CS2` (stereo not drawn) [Compound 3d]: the “PfG6PD activity (in words)” value on PfGluPho (PfG6PD) [1] is “complete loss of activity”. At PfGluPho (PfG6PD) [1] (setting [4]), the IC50 was above 80 µM. At PfGluPho (PfG6PD) [1] (setting [5]), `CCCN(CCC)CCNC(=O)c1ccc2c(c1)NC(=O)/C(=C/c1ccccc1)S2` [Compound 26] had an IC50 above 80 µM. With `O=C1Nc2cc(C(=O)NCCN3CCOCC3)ccc2S/C1=C\c1ccccc1F` [Compound 34], the half-maximal inhibitory concentration (IC50) at PfGluPho (PfG6PD) [1] (setting [3]) and against PfGluPho (PfG6PD) [2] (Table 6) was above 80 µM throughout. `CCCN(CCC)CCNC(=O)c1ccc2c(c1)NC(=O)/C(=C/c1ccc(C)cc1)S2` [Compound 27] yielded an IC50 against PfGluPho (PfG6PD) [1] (setting [5]) above 80 µM. With `COc1ccc(/C=C2\Sc3ccc(C(=O)NCCN4CCCC4)cc3NC2=O)cc1` [Compound 30], the IC50 on PfGluPho (PfG6PD) [2] (Table 6) is above 80 µM. In general, solubility refers to the concentration that dissolves in the medium under given conditions. Read a low solubility as a poorly soluble substance. As to `CCN1CCC[C@@H]1CNC(=O)c1ccc2c(c1)NC(=O)/C(=C/c1ccccc1F)S2` [Compound 11, (R,Z)-N-((1-ethylpyrrolidin-2-yl)methyl)-2-(2-fluorobenzylidene)-3-oxo-3,4-dihydro-2H-benzo[b][1,4]thiazine-6-carboxamide], the “Reactivity with GSH (in words)” value in the data set “Chemical stability” is “remained intact”. The solubility in “Aqueous solubility” (1x PBS, pH 7.4) is 71 µg/mL (≈ 167 µM); in the data set “Aqueous solubility” (pION's buffer, pH 5), above 126 µg/mL; in the data set “Aqueous solubility” (pION's buffer, pH 6.2) it was above 126 µg/mL; in “Aqueous solubility” (pION's buffer, pH 7.4), 29.4 µg/mL (≈ 69.1 µM). Besides, the “Selectivity for PfGluPho over hG6PD (in words)” value on hG6PD is given as “selective”. In addition, the “Preference for the R-enantiomer versus the S-enantiomer” value on PfGluPho (PfG6PD) [1] (11 vs. 12, Table 4) is 8 fold. In the data set on P. falciparum, the concentration for half-maximal inhibition (IC50) came out at 2.6 µM. Besides, on PfGluPho (G6P titration), the “Type of inhibition vs. G6P” value is on record as “competing with the substrate”. Besides, on PfGluPho (NADP+ titration), the “Type of inhibition vs. NADP+” value is on record as “mixed-type inhibition”.

In turn, `O=C1Nc2cc(C(=O)NCCN3CCCCCC3)ccc2S/C1=C\c1ccccc1Cl` [Compound 36] showed an IC50 at PfGluPho (PfG6PD) [2] (Table 6) above 80 µM. For `COc1ccc(/C=C2\Sc3ccc(C(=O)NCCN(C)C)cc3NC2=O)cc1` [Compound 19], the 50% inhibitory concentration (IC50) at PfGluPho (PfG6PD) [1] (setting [5]) and on PfGluPho (PfG6PD) [2] (Table 5) was above 80 µM in each case. As to `CCN1CCCC1CNC(=O)c1ccc2c(c1)NC(=O)C(Cc1ccccc1F)S2` (stereo not drawn) [Compound 10], the “PfG6PD activity (in words)” value on PfGluPho (PfG6PD) [1] was “complete loss of activity”. At PfGluPho (PfG6PD) [1] (setting [4]), this molecule had an IC50 above 80 µM. `COc1cccc(/C=C2\Sc3ccc(C(=O)NCCN4CCCCCC4)cc3NC2=O)c1` [Compound 37]: the half-maximal inhibitory concentration (IC50) against PfGluPho (PfG6PD) [1] (setting [3]) is above 80 µM. For `O=C1Nc2cc(C(=O)NCc3ccccc3)ccc2S/C1=C\c1ccccc1F` [Compound 41], the IC50 on PfGluPho (PfG6PD) [1] (setting [3]) and at PfGluPho (PfG6PD) [2] (Table 6) was above 80 µM each time. With `CC(C)(C)OC(=O)N1CCCC1CNC(=O)c1ccc2c(c1)NC(=O)/C(=C/c1ccccc1F)S2` (stereo not drawn) [Compound 14], the “PfG6PD activity (in words)” value at PfGluPho (PfG6PD) [1] was “inactive”. The molecule further had an IC50 against PfGluPho (PfG6PD) [1] (Potency PfG6PD Primary Assay, Table 4, Ave. ± S.E.M.) above 80 µM.

As to `CCN1CCCC1CNC(=O)c1ccc2c(c1)NC(=O)/C(=C/c1ccccc1C)S2` (stereo not drawn) [Compound 5c], at PfGluPho (PfG6PD) [1], the “Decrease in potency relative to 5a” value is reported as 3 fold. Molecule `O=C1Nc2cc(C(=O)NCCN3CCCC3)ccc2S/C1=C\c1ccccc1Cl` [Compound 31] returned an IC50 against PfGluPho (PfG6PD) [2] (Table 6) above 80 µM. In the case of `CN(C)c1ccccc1CNC(=O)c1ccc2c(c1)NC(=O)/C(=C/c1ccccc1F)S2` [Compound 42], on PfGluPho (PfG6PD) [1] (setting [3]), the IC50 is above 80 µM.
